Tests used:
[1] = target: Ionotropic glutamate receptor NMDA 1/2D (Rattus norvegicus) (UniProt P35439+Q62645); assay: Activity at rat recombinant GluN1/GluN2D receptor expressed in Xenopus oocytes assessesed as effect of glycine/glutamate-induced response at 3 uM by two-electrode voltage clamp technique relative to control; assay type: cell-based; details: Oocyte
Procedure, shortened: (§1)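 Two-electrode voltage clamp of Xenopus oocytes injected with 1–5 ng cRNA and kept in Barth's solution at 15°C for 2–5 days. Oocytes were perfused with 90 mM NaCl, 1.0 KCl, 0.5 BaCl2, 0.005 EDTA, 10 HEPES, pH 7.4, 23°C, and held at -40 mV. Compound was co-applied at 3 µM with agonist from 20 mM DMSO stocks, final DMSO 0.05–0.5%.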

[2] = target: Gamma-aminobutyric acid receptor subunit rho-1 (Homo sapiens) (UniProt P24046); assay: Activity at human recombinant GABA(C) receptor expressed in Xenopus oocytes assessed as effect on GABA-induced activation at 3 uM by two-electrode voltage clamp technique relative to control; assay type: cell-based; details: Oocyte; procedure, shortened: as §1
[3] = target: Histamine H1 receptor (Homo sapiens) (UniProt P35367); assay: Inhibition of H1 histamine receptor (unknown origin) at 5 uM by psychoactive drug screening programme assay
Procedure, shortened: (§2)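 Radioligand binding screen run by PDSP. Displacement of ligand binding was measured with test compound at 5 µM, n=4 per target.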

[4] = target: D(4) dopamine receptor (Homo sapiens) (UniProt P21917); assay: Inhibition of dopamine D4 receptor (unknown origin) at 5 uM by psychoactive drug screening programme assay; procedure, shortened: as §2
[5] = target: Kappa-type opioid receptor (Homo sapiens, UniProt P41145); assay: Inhibition of kappa opioid receptor (unknown origin) by psychoactive drug screening programme assay
[6] = target: Glutamate NMDA receptor; Grin1/Grin2c (Rattus norvegicus, UniProt P35439+Q00961); assay: Activity at rat recombinant GluN1/GluN2C receptor assessed as potentiation of glycine/glutamate-induced activation by two-electrode voltage clamp technique; assay type: protein-complex assay
[7] = target: Glutamate NMDA receptor; Grin1/Grin2a (Rattus norvegicus) (UniProt P35439+Q00959); assay: Activity at rat recombinant GluN1/GluN2A receptor expressed in Xenopus oocytes assessesed as effect of glycine/glutamate-induced response at 3 uM by two-electrode voltage clamp technique relative to control; assay type: cell-based; details: Oocyte; procedure, shortened: as §1
[8] = target: 5-hydroxytryptamine receptor 7 (Homo sapiens) (UniProt P34969); assay: Inhibition of serotonin 5-HT7 receptor (unknown origin) at 5 uM by psychoactive drug screening programme assay
[9] = target: Sodium-dependent dopamine transporter (Homo sapiens) (UniProt Q01959); assay: Inhibition of dopamine transporter (unknown origin) at 5 uM by psychoactive drug screening programme assay; procedure, shortened: as §2
[10] = target: Mu-type opioid receptor (Homo sapiens) (UniProt P35372); assay: Inhibition of mu opioid receptor (unknown origin) at 5 uM by psychoactive drug screening programme assay; procedure, shortened: as §2
[11] = target: Neuronal acetylcholine receptor; alpha3/beta4 (Homo sapiens) (UniProt P30926+P32297); assay: Activity at human recombinant alpha3beta4 nAChR expressed in Xenopus oocytes assessed as effect on acetylcholine-induced activation at 3 uM by two-electrode voltage clamp technique relative to control; assay type: cell-based; details: Oocyte; procedure, shortened: as §1
[12] = target: Alpha-1D adrenergic receptor (Homo sapiens) (UniProt P25100); assay: Inhibition of adrenergic alpha1D receptor (unknown origin) at 5 uM by psychoactive drug screening programme assay; procedure, shortened: as §2
[13] = target: Alpha-1A adrenergic receptor (Homo sapiens) (UniProt P35348); assay: Inhibition of adrenergic alpha1A receptor (unknown origin) at 5 uM by psychoactive drug screening programme assay; procedure, shortened: as §2
[14] = target: Glutamate receptor ionotropic, kainate 2 (Rattus norvegicus) (UniProt P42260); assay: Activity at rat recombinant GluK2 receptor expressed in Xenopus oocytes assessed as effect on glutamate-induced response at 3 uM by two-electrode voltage clamp technique relative to control; assay type: cell-based; details: Oocyte; procedure, shortened: as §1
[15] = target: Alpha-2A adrenergic receptor (Homo sapiens) (UniProt P08913); assay: Inhibition of adrenergic alpha2A receptor (unknown origin) at 5 uM by psychoactive drug screening programme assay; procedure, shortened: as §2
[16] = target: Alpha-2B adrenergic receptor (Homo sapiens) (UniProt P18089); assay: Inhibition of adrenergic alpha2B receptor (unknown origin) at 5 uM by psychoactive drug screening programme assay; procedure, shortened: as §2
[17] = target: Ionotropic glutamate receptor NMDA 1/2D (Rattus norvegicus, UniProt P35439+Q62645); assay: Activity at rat recombinant GluN1/GluN2D receptor assessed as potentiation of glycine/glutamate-induced activation by two-electrode voltage clamp technique; assay type: protein-complex assay
[18] = target: Alpha-2C adrenergic receptor (Homo sapiens) (UniProt P18825); assay: Inhibition of adrenergic alpha2C receptor (unknown origin) at 5 uM by psychoactive drug screening programme assay; procedure, shortened: as §2
[19] = target: Glutamate receptor ionotropic, kainate 1 (Rattus norvegicus) (UniProt P22756); assay: Activity at rat recombinant GluK1 receptor expressed in Xenopus oocytes assessed as effect on glutamate-induced response at 3 uM by two-electrode voltage clamp technique relative to control; assay type: cell-based; details: Oocyte; procedure, shortened: as §1
[20] = target: 5-hydroxytryptamine receptor 1A (Homo sapiens) (UniProt P08908); assay: Inhibition of serotonin 5-HT1A receptor (unknown origin) at 5 uM by psychoactive drug screening programme assay; procedure, shortened: as §2
[21] = target: P2X purinoceptor 2 (Rattus norvegicus) (UniProt P49653); assay: Activity at rat recombinant purinergic P2X2 receptor expressed in Xenopus oocytes assessed as effect on ATP-induced activation at 3 uM by two-electrode voltage clamp technique relative to control; assay type: cell-based; details: Oocyte; procedure, shortened: as §1
[22] = target: Glutamate receptor 3 (Rattus norvegicus) (UniProt P19492); assay: Activity at rat recombinant GluA3 receptor expressed in Xenopus oocytes assessed as effect on glutamate-induced response at 3 uM by two-electrode voltage clamp technique relative to control; assay type: cell-based; details: Oocyte; procedure, shortened: as §1
[23] = target: 5-hydroxytryptamine receptor 1D (Homo sapiens) (UniProt P28221); assay: Inhibition of serotonin 5-HT1D receptor (unknown origin) at 5 uM by psychoactive drug screening programme assay; procedure, shortened: as §2
[24] = target: Sodium-dependent serotonin transporter (Homo sapiens) (UniProt P31645); assay: Inhibition of serotonin transporter (unknown origin) at 5 uM by psychoactive drug screening programme assay
[25] = target: 5-hydroxytryptamine receptor 2A (Homo sapiens) (UniProt P28223); assay: Inhibition of serotonin 5-HT2A receptor (unknown origin) at 5 uM by psychoactive drug screening programme assay; procedure, shortened: as §2
[26] = target: D(3) dopamine receptor (Homo sapiens) (UniProt P35462); assay: Inhibition of dopamine D3 receptor (unknown origin) at 5 uM by psychoactive drug screening programme assay; procedure, shortened: as §2
[27] = target: Neuronal acetylcholine receptor subunit alpha-7 (Homo sapiens) (UniProt P36544); assay: Activity at human recombinant alpha7 nAChR expressed in Xenopus oocytes assessed as effect on acetylcholine-induced activation at 3 uM by two-electrode voltage clamp technique relative to control; assay type: cell-based; details: Oocyte; procedure, shortened: as §1
[28] = target: Sigma non-opioid intracellular receptor 1 (Homo sapiens) (UniProt Q99720); assay: Inhibition of sigma1 receptor (unknown origin) at 5 uM by psychoactive drug screening programme assay
[29] = target: Muscarinic acetylcholine receptor M2 (Homo sapiens) (UniProt P08172); assay: Inhibition of M2 receptor (unknown origin) at 5 uM by psychoactive drug screening programme assay; procedure, shortened: as §2
[30] = target: D(2) dopamine receptor (Homo sapiens) (UniProt P14416); assay: Inhibition of dopamine D2 receptor (unknown origin) at 5 uM by psychoactive drug screening programme assay; procedure, shortened: as §2
Sequence of D(2) dopamine receptor (Homo sapiens) (P14416 whole entry): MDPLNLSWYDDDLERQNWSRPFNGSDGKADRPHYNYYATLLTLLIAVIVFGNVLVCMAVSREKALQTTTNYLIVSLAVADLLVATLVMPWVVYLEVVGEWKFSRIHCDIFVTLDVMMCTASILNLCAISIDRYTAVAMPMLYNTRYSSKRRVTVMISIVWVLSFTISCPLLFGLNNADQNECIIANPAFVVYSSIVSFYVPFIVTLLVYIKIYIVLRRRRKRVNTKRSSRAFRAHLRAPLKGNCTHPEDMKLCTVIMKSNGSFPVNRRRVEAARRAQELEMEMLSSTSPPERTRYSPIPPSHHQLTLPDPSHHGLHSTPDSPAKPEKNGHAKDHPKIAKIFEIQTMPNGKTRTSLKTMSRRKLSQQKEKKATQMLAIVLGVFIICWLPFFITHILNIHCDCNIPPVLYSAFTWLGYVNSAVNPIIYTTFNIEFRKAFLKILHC

Sequence of Sodium-dependent serotonin transporter (Homo sapiens) (P31645 whole entry, looked up): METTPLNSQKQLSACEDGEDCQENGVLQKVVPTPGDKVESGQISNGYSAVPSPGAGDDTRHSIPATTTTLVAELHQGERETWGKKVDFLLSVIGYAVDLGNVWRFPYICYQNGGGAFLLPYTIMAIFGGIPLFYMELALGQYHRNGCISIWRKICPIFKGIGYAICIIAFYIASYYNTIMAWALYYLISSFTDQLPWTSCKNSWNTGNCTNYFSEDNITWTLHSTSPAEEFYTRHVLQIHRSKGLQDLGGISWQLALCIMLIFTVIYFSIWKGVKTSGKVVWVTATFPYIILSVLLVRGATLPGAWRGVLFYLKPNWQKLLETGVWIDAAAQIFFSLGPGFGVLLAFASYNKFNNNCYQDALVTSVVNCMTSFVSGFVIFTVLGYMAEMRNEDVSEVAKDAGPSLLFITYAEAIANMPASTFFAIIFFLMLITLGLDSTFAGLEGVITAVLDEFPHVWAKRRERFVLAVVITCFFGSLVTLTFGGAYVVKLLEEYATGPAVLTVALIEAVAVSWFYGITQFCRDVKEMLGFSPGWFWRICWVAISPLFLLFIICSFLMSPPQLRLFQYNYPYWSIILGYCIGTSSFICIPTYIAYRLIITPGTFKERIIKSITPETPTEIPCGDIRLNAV
Sequence of Sigma non-opioid intracellular receptor 1 (Homo sapiens) (Q99720 whole entry): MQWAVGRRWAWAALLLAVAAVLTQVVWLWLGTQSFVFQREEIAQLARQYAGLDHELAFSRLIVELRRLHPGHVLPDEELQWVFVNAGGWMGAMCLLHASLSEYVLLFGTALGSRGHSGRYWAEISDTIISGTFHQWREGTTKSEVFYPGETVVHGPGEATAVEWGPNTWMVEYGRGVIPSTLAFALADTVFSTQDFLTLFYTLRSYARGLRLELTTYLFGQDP
Sequence of Glutamate receptor ionotropic, kainate 1 (Rattus norvegicus) (P22756 whole entry): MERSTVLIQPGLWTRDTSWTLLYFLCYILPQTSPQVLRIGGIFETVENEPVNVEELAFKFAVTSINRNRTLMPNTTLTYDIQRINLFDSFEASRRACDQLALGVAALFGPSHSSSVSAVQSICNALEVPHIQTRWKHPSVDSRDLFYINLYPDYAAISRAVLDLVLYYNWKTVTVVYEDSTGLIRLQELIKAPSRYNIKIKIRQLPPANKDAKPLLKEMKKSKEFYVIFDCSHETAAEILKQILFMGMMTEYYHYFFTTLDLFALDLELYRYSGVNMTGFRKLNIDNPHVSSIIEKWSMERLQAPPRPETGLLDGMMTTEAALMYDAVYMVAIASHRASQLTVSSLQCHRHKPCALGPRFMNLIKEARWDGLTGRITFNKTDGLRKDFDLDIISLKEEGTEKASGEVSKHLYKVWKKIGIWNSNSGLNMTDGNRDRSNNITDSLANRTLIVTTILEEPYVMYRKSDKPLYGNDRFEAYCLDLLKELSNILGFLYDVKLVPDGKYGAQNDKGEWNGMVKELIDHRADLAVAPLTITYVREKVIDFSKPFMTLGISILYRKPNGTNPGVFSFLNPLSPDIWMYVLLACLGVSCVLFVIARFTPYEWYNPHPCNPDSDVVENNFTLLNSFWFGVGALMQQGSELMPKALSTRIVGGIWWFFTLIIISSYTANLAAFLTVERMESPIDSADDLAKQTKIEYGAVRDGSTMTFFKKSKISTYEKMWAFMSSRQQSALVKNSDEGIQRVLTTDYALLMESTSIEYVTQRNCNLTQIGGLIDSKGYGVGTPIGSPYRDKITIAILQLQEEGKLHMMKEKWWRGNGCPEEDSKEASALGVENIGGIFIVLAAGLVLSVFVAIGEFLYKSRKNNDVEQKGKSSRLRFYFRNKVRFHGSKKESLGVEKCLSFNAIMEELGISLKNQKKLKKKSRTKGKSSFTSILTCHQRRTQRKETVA
Sequence of Alpha-1D adrenergic receptor (Homo sapiens) (P25100 whole entry): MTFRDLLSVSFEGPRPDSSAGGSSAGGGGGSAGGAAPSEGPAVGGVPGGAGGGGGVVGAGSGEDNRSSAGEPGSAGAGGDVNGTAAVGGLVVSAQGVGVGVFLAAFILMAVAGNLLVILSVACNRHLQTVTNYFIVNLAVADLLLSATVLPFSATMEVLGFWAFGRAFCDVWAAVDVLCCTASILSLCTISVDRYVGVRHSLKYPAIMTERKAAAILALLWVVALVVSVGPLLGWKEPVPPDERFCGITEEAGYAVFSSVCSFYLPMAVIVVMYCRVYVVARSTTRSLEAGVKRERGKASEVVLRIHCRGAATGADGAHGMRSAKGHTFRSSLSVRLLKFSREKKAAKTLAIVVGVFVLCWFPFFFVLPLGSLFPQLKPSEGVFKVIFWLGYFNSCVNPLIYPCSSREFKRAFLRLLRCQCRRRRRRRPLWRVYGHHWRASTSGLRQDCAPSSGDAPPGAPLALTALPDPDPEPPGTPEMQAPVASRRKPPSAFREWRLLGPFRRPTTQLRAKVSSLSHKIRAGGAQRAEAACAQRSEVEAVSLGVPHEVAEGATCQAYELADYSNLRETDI
Sequence of Neuronal acetylcholine receptor subunit alpha-7 (Homo sapiens) (P36544 whole entry): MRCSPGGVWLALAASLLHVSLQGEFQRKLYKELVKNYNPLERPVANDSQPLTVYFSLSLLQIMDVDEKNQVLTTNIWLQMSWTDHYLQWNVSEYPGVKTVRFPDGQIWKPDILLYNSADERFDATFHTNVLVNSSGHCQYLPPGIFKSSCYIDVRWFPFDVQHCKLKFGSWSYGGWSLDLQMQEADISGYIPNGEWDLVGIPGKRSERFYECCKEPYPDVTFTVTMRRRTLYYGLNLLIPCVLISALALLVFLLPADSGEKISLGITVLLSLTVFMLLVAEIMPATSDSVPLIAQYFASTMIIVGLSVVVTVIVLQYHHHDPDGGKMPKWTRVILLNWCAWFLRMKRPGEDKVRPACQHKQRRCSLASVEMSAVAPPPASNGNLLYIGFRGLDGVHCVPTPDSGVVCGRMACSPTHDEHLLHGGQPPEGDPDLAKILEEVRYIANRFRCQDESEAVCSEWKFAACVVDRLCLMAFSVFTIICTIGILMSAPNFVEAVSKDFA
Sequence of Alpha-2C adrenergic receptor (Homo sapiens) (P18825 whole entry): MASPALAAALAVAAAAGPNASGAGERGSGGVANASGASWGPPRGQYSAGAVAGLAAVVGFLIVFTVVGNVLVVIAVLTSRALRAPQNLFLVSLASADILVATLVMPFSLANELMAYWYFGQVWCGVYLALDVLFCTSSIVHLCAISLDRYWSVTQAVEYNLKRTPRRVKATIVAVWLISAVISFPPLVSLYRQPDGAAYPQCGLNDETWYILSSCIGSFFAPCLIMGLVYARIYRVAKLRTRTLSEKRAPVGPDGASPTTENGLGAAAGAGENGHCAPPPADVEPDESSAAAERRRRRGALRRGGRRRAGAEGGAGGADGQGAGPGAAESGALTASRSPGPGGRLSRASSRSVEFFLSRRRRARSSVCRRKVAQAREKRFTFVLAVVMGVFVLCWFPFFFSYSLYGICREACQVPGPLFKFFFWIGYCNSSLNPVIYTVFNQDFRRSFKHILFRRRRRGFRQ
Sequence of D(4) dopamine receptor (Homo sapiens) (P21917 whole entry): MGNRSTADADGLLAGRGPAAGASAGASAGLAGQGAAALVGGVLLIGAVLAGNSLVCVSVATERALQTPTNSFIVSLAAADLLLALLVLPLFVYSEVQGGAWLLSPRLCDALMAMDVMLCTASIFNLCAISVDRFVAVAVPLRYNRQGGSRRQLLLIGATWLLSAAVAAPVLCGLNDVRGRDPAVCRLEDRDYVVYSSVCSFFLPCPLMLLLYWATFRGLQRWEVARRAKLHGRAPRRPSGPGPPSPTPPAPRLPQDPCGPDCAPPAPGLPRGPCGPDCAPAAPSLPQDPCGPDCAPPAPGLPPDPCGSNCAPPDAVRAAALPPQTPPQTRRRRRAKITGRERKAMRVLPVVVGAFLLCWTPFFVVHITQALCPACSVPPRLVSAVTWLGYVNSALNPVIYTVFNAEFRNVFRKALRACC
Sequence of Muscarinic acetylcholine receptor M2 (Homo sapiens) (P08172 whole entry): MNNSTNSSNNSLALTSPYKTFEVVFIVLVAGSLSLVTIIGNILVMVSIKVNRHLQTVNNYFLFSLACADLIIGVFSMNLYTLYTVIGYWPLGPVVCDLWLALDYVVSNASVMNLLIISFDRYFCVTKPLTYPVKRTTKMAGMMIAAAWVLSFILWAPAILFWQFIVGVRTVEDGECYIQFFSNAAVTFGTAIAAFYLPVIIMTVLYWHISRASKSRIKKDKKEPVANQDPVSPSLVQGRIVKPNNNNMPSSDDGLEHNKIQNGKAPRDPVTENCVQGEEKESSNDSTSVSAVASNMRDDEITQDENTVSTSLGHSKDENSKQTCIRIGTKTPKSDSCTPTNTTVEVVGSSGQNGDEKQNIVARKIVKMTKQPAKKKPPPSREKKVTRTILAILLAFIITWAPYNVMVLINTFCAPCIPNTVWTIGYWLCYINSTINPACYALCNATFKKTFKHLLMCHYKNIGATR

## COc1ccc(OCC2c3ccc(OCc4ccccc4)cc3CCN2C(=O)c2cccc(Br)c2)cc1 (stereo not given)
[1]
  Activity: 213%
[2]
  Activity: 99%
[3]
  inhibition: < 50%
[4]
  inhibition: < 50%
[5]
  Ki: > 5000 nM
[6]
  EC50: 300 nM
[7]
  Activity: 105%
[8]
  inhibition: < 50%
[9]
  inhibition: < 50%
[10]
  inhibition: < 50%
[11]
  Activity: 95%
[12]
  inhibition: < 50%
[13]
  inhibition: < 50%
[14]
  Activity: 98%
[15]
  inhibition: < 50%
[16]
  inhibition: < 50%
[17]
  EC50: 300 nM
[18]
  inhibition: < 50%
[19]
  Activity: 101%
[20]
  inhibition: < 50%
[21]
  Activity: 94%
[22]
  Activity: 99%
[23]
  inhibition: < 50%
[24]
  inhibition: < 50%
[25]
  inhibition: < 50%
[26]
  inhibition: < 50%
[27]
  Activity: 90%
[28]
  inhibition: < 50%
[29]
  inhibition: < 50%
[30]
  inhibition: < 50%

Reference: ChEMBL document CHEMBL2396604, “Synthesis and structure activity relationship of tetrahydroisoquinoline-based potentiators of GluN2C and GluN2D containing N-methyl-D-aspartate receptors” (J Med Chem, 2013)
